{"source": "ChEMBL document CHEMBL4359889", "about": "(Eur J Med Chem, 2019)", "key": {"[1]": {"test": "Biodistribution in nude mouse assessed as accumulation in brain tissue at 100 uCi, iv measured for 5 mins by PET imaging analysis", "assay_type": "ADME, organism-based", "conditions": "in vivo; call rule not given here", "in_short": "(§1)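 Dynamic PET 0–10 min after injection under anesthesia, then 10-min static scans at 30 and 60 min. Regions of interest drawn on decay-corrected whole-body coronal images and converted to %ID/cc. Mean ± SD.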"}, "[2]": {"test": "Drug uptake in human NCI-H2228 cells harboring EML4-fused ALK variant 3 at 1 uCi incubated for 30 mins by radioactivity-based assay", "assay_type": "ADME, cell-based", "conditions": "nci-h2228, 0.5 h", "in_short": "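H2228 cells seeded at 10⁶ per well in RPMI-1640 with 10% FBS. Wells washed twice with ice-cold PBS, cells trypsinized 5 min at 37°C, then gamma counted. Uptake given as cpm per million cells, in triplicate.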"}, "[3]": {"test": "Biodistribution in nude mouse assessed as accumulation in heart tissue at 100 uCi, iv measured for 60 mins by PET imaging analysis", "assay_type": "ADME, organism-based", "conditions": "in vivo, 1 h", "in_short": "as §1"}, "[4]": {"test": "Biodistribution in nude mouse assessed as accumulation in brain tissue at 100 uCi, iv measured for 10 mins by PET imaging analysis", "assay_type": "ADME, organism-based", "conditions": "in vivo", "in_short": "as §1"}, "[5]": {"test": "Biodistribution in nude mouse assessed as accumulation in brain tissue at 100 uCi, iv measured for 30 mins by PET imaging analysis", "assay_type": "ADME, organism-based", "conditions": "in vivo, 0.5 h", "in_short": "as §1"}, "[6]": {"test": "Octanol/water partition coefficient, logP of compound at 1 uCi vortex for 5 mins and repeated for 4 times by gamma counter method", "assay_type": "physicochemical", "in_short": "(§2)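 Vortexed 5 min, repeated four times, then centrifuged 2×5 min at 4000 rpm, 4°C. Value taken from the ratio of octanol to aqueous activity.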"}, "[7]": {"test": "Biodistribution in nude mouse assessed as accumulation in heart tissue at 100 uCi, iv measured for 10 mins by PET imaging analysis", "assay_type": "ADME, organism-based", "conditions": "in vivo", "in_short": "as §1"}, "[8]": {"test": "Biodistribution in nude mouse assessed as accumulation in liver tissue at 100 uCi, iv measured for 5 mins by PET imaging analysis", "assay_type": "ADME, organism-based", "conditions": "in vivo", "in_short": "as §1"}, "[9]": {"test": "Biodistribution in nude mouse assessed as accumulation in muscle tissue at 100 uCi, iv measured for 5 mins by PET imaging analysis", "assay_type": "ADME, organism-based", "conditions": "in vivo", "in_short": "as §1"}, "[10]": {"test": "Biodistribution in nude mouse assessed as accumulation in liver tissue at 100 uCi, iv measured for 30 mins by PET imaging analysis", "assay_type": "ADME, organism-based", "conditions": "in vivo, 0.5 h", "in_short": "as §1"}, "[11]": {"test": "Biodistribution in nude mouse assessed as accumulation in muscle tissue at 100 uCi, iv measured for 10 mins by PET imaging analysis", "assay_type": "ADME, organism-based", "conditions": "in vivo", "in_short": "as §1"}, "[12]": {"test": "Biodistribution in nude mouse assessed as accumulation in kidney tissue at 100 uCi, iv measured for 5 mins by PET imaging analysis", "assay_type": "ADME, organism-based", "conditions": "in vivo", "in_short": "as §1"}, "[13]": {"test": "Biodistribution in nude mouse assessed as accumulation in heart tissue at 100 uCi, iv measured for 30 mins by PET imaging analysis", "assay_type": "ADME, organism-based", "conditions": "in vivo, 0.5 h", "in_short": "as §1"}, "[14]": {"test": "Lipophilicity, log D of the compound in octanol/pH 7.4 PBS vortex at 1 uCi for 5 mins and repeated for 4 times by gamma counter method", "assay_type": "physicochemical", "conditions": "octanol/water, pH 7.4, 5 min", "in_short": "as §2"}, "[15]": {"test": "Biodistribution in nude mouse assessed as accumulation in liver tissue at 100 uCi, iv measured for 60 mins by PET imaging analysis", "assay_type": "ADME, organism-based", "conditions": "in vivo, 1 h", "in_short": "as §1"}, "[16]": {"test": "Biodistribution in nude mouse assessed as accumulation in kidney tissue at 100 uCi, iv measured for 30 mins by PET imaging analysis", "assay_type": "ADME, organism-based", "conditions": "in vivo, 0.5 h", "in_short": "as §1"}, "[17]": {"test": "Biodistribution in nude mouse assessed as accumulation in brain tissue at 100 uCi, iv measured for 60 mins by PET imaging analysis", "assay_type": "ADME, organism-based", "conditions": "in vivo, 1 h", "in_short": "as §1"}, "[18]": {"test": "Biodistribution in nude mouse assessed as accumulation in heart tissue at 100 uCi, iv measured for 5 mins by PET imaging analysis", "assay_type": "ADME, organism-based", "conditions": "in vivo", "in_short": "as §1"}, "[19]": {"test": "Biodistribution in nude mouse assessed as accumulation in kidney tissue at 100 uCi, iv measured for 60 mins by PET imaging analysis", "assay_type": "ADME, organism-based", "conditions": "in vivo, 1 h", "in_short": "as §1"}, "[20]": {"test": "Biodistribution in nude mouse assessed as accumulation in muscle tissue at 100 uCi, iv measured for 30 mins by PET imaging analysis", "assay_type": "ADME, organism-based", "conditions": "in vivo, 0.5 h", "in_short": "as §1"}, "[21]": {"test": "Biodistribution in nude mouse assessed as accumulation in kidney tissue at 100 uCi, iv measured for 10 mins by PET imaging analysis", "assay_type": "ADME, organism-based", "conditions": "in vivo", "in_short": "as §1"}, "[22]": {"test": "Biodistribution in nude mouse assessed as accumulation in liver tissue at 100 uCi, iv measured for 10 mins by PET imaging analysis", "assay_type": "ADME, organism-based", "conditions": "in vivo", "in_short": "as §1"}, "[23]": {"test": "Biodistribution in nude mouse assessed as accumulation in muscle tissue at 100 uCi, iv measured for 60 mins by PET imaging analysis", "assay_type": "ADME, organism-based", "conditions": "in vivo, 1 h", "in_short": "as §1"}, "[24]": {"test": "Drug uptake in human H441 cells at 1 uCi incubated for 30 mins by radioactivity-based assay", "assay_type": "ADME, cell-based", "conditions": "nci-h441, 0.5 h", "in_short": "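Medium removed, two ice-cold PBS washes, trypsinised 5 min at 37°C, gamma counted. Uptake expressed as counts per minute per million cells; triplicate.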"}, "NCI-H441": {"system": "NCI-H441", "test": "Cytotoxicity in human H441 cells incubated for 72 hrs by alamar blue reagent based assay", "assay_type": "cell-based", "in_short": "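Cells seeded at 8,000 per well in RPMI-1640 with 10% FBS, dosed next day across a concentration range for 72 h. Alamar Blue (1:10, in phenol red-free RPMI with 10% FBS) added for 4 h, fluorescence read at ex 530/em 580 nm. IC50 from curve fit; triplicate in three independent sets, mean ± SD.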"}, "NCI-H2228": {"system": "NCI-H2228", "test": "Cytotoxicity in human NCI-H2228 cells harboring EML4-fused ALK variant 3 incubated for 72 hrs by alamar blue reagent based assay", "assay_type": "functional, cell-based", "conditions": "NCI-H2228, 72 h"}}, "data": [{"smiles": "Cc1cc(Nc2ncc(Cl)c(Nc3ccccc3S(=O)(=O)C(C)C)n2)c(OC(C)C)cc1C1CCN(CC[18F])CC1", "values": [{"measurement": "Drug uptake", "setting": "[1]", "result": 6.6, "unit": "%ID/cc"}, {"measurement": "Drug uptake", "setting": "[2]", "result": "Active"}, {"measurement": "Drug uptake", "setting": "[3]", "result": 2.6, "unit": "%ID/cc"}, {"measurement": "Drug uptake", "setting": "[4]", "result": 6.5, "unit": "%ID/cc"}, {"measurement": "Drug uptake", "setting": "[5]", "result": 4.6, "unit": "%ID/cc"}, {"measurement": "logP", "setting": "[6]", "result": 0.97}, {"measurement": "Drug uptake", "setting": "[7]", "result": 7, "unit": "%ID/cc"}, {"measurement": "Drug uptake", "setting": "[8]", "result": 16.8, "unit": "%ID/cc"}, {"measurement": "Drug uptake", "setting": "[9]", "result": 3.6, "unit": "%ID/cc"}, {"measurement": "Drug uptake", "setting": "[10]", "result": 9.5, "unit": "%ID/cc"}, {"measurement": "Drug uptake", "setting": "[11]", "result": 3.9, "unit": "%ID/cc"}, {"measurement": "Drug uptake", "setting": "[12]", "result": 20.2, "unit": "%ID/cc"}, {"measurement": "Drug uptake", "setting": "[13]", "result": 3.1, "unit": "%ID/cc"}, {"measurement": "logD", "setting": "[14]", "result": 1.51}, {"measurement": "Drug uptake", "setting": "[15]", "result": 6.4, "unit": "%ID/cc"}, {"measurement": "Drug uptake", "setting": "[16]", "result": 7.2, "unit": "%ID/cc"}, {"measurement": "Drug uptake", "setting": "[17]", "result": 4, "unit": "%ID/cc"}, {"measurement": "Drug uptake", "setting": "[18]", "result": 9.1, "unit": "%ID/cc"}, {"measurement": "Drug uptake", "setting": "[19]", "result": 5.7, "unit": "%ID/cc"}, {"measurement": "Drug uptake", "setting": "[20]", "result": 2.4, "unit": "%ID/cc"}, {"measurement": "Drug uptake", "setting": "[21]", "result": 18.2, "unit": "%ID/cc"}, {"measurement": "Drug uptake", "setting": "[22]", "result": 17.9, "unit": "%ID/cc"}, {"measurement": "Drug uptake", "setting": "[23]", "result": 2.1, "unit": "%ID/cc"}]}, {"smiles": "CCc1cc2c(cc1N1CCC(N3CCOCC3)CC1)C(C)(C)c1c(c3ccc(C#N)cc3n1CC[18F])C2=O", "values": [{"measurement": "Drug uptake", "setting": "[24]", "result": "Active"}]}, {"smiles": "CCc1cc2c(cc1N1CCC(N3CCOCC3)CC1)C(C)(C)c1c(c3ccc(C#N)cc3n1CCF)C2=O", "values": [{"measurement": "IC50", "setting": "NCI-H441", "result": "Non-Toxic"}, {"measurement": "IC50", "setting": "NCI-H2228", "result": 0.01, "unit": "µM"}]}, {"smiles": "Cc1cc(Nc2ncc(Cl)c(Nc3ccccc3S(=O)(=O)C(C)C)n2)c(OC(C)C)cc1C1CCN(CCF)CC1", "values": [{"measurement": "IC50", "setting": "NCI-H2228", "result": 24.2, "unit": "µM"}]}, {"smiles": "C[C@@H](Oc1cc(-c2cnn(C3CCN(CC[18F])CC3)c2)cnc1N)c1c(Cl)ccc(F)c1Cl", "values": [{"measurement": "Drug uptake", "setting": "[2]", "result": "Active"}, {"measurement": "Drug uptake", "setting": "[17]", "result": 1.8, "unit": "%ID/cc"}, {"measurement": "Drug uptake", "setting": "[23]", "result": 1.2, "unit": "%ID/cc"}]}, {"smiles": "C[C@@H](Oc1cc(-c2cnn(C3CCN(CCF)CC3)c2)cnc1N)c1c(Cl)ccc(F)c1Cl", "values": [{"measurement": "IC50", "setting": "NCI-H2228", "result": 7.5, "unit": "µM"}]}, {"smiles": "CCc1cc2c(cc1N1CCC(N3CCOCC3)CC1)C(C)(C)c1[nH]c3cc(C#N)ccc3c1C2=O", "note": "[ALECTINIB]", "values": [{"measurement": "IC50", "setting": "NCI-H441", "result": "Non-Toxic"}]}]}
